Like-named read-outs stand apart in the source and are kept apart here.
Assays:
HsLysRS = HsLysRS (Homo sapiens, UniProt Q15046); test: Thermal shift assay, HsLysRS; format: binding
PfLysRS [1] = biological target: T1, PfLysRS (Plasmodium falciparum, UniProt Q8IDJ8); test: Thermal shift assay, PfLysRS; format: binding, P. falciparum
Pf-like human LysRS = Pf-like human LysRS (Homo sapiens, UniProt Q15046, P300T/Q321V/T337S); test: Thermal shift assay, Pf-like human LysRS; format: binding
Procedure, shortened: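 Pf-like human LysRS (residues 70-584) was co-expressed in E. coli BL21(DE3) with His-tagged AIMP2/p38 1-36 and purified by Ni affinity and gel filtration. A 2× mix held 4 μM protein in Tris-HCl pH 8.0/NaCl/DTT, plus 40 μM test compound, 1 mM lysine, 40 μM ATP or 2 mM CaCl2. It sat 30 min at room temperature, then was chilled and mixed 1:1 with dye. Fluorescence was read during heating from 10 to 90 °C at 1 °C/min, averaging 8 curves. Tm was fitted by Levenberg-Marquardt. Kd was extrapolated to 25 °C, assuming 62760 J/mol binding enthalpy. Kd was not determined for negative ΔTm.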

[2] = tested on: blood- and liver- stage Plasmodium falciparum parasite forms; conditions: Plasmodium parasites compared to mammalian cells; ref Hoepfner et al., 2012; cited from earlier work
human cells = conditions: ref Hoepfner et al., 2012; cited from earlier work
Colletotrichum acutatum = conditions: CP at 30 μM; ref Wang et al., 2013; cited from earlier work
Phomopsis viticola = conditions: CP at 30 μM; ref Wang et al., 2013; cited from earlier work
E. coli = conditions: up to 100 μg/ml CP; ref Anke, 1979; cited from earlier work
PfLysRS [3] = biological target: T1, PfLysRS; conditions: yeast-growth-based assay; ref Hoepfner et al., 2012; cited from earlier work
[4] = tested on: Colletotrichum gloeosporioides; conditions: CP at 30 μM; ref Wang et al., 2013; cited from earlier work
Colletotrichum fragariae = conditions: CP at 30 μM; ref Wang et al., 2013; cited from earlier work
[5] = tested on: yeast LysRS Q324V and T340S; conditions: Q324V and T340S mutations of yeast LysRS; ref Hoepfner et al., 2012; cited from earlier work
IleRS = conditions: ref Hughes and Mellows, 1980; cited from earlier work
[6] = HsLysRS, ligand alone (no lysine co-ligand for ATP/CP)
[7] = Pf-like human LysRS, ligand alone (no lysine co-ligand for ATP/CP)
[8] = Pf-like human LysRS, with lysine
[9] = PfLysRS, ligand alone (no lysine co-ligand), estimated from ΔTm, 25°C

Chain of HsLysRS (Q15046 70-584): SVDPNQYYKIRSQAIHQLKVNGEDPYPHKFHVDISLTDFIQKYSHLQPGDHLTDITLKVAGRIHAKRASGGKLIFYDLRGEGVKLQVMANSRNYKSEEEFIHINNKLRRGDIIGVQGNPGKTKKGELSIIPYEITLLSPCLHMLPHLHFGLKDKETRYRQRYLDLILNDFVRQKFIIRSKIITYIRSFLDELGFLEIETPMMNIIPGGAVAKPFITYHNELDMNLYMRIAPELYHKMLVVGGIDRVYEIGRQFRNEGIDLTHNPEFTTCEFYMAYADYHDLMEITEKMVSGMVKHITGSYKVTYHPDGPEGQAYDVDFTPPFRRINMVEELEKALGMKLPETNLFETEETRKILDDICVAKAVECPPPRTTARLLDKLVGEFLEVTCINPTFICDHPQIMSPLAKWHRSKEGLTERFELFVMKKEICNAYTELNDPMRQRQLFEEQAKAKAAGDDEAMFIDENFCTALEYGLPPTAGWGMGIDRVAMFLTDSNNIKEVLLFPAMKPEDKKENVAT
Chain of HsLysRS (Q13155 1-36 partner limits assumed): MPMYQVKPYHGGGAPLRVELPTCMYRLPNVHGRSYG
Chain of Pf-like human LysRS (Q15046 70-584 P300T/Q321V/T337S): as the sequence (Q15046 70-584) above, with P231T, Q252V, T268S counted along it
Chain of Pf-like human LysRS (Q13155 1-36 partner limits assumed): as the sequence (Q13155 1-36 partner limits assumed) above

Nc1ncnc2c1ncn2[C@@H]1O[C@H](COP(=O)(O)OP(=O)(O)OP(=O)(O)O)[C@@H](O)[C@H]1O [ATP]
ΔTm (HsLysRS; [6]): -0.2 °C | ΔTm (HsLysRS; HsLysRS, with lysine): 0.9 °C | Kd (HsLysRS; HsLysRS, with lysine, estimated from ΔTm, 25°C): 2800 nM | ΔTm (PfLysRS [1]; PfLysRS, with lysine): 0.6 °C | ΔTm (Pf-like human LysRS; [7]): -0.9 °C | ΔTm (Pf-like human LysRS; [8]): 0.9 °C | Kd (Pf-like human LysRS; Pf-like human LysRS, with lysine, estimated from ΔTm, 25°C): 2200 nM

NCCCC[C@H](N)C(=O)O [Lysine, L-lysine]
Kd (HsLysRS): 84900 nM | ΔTm (HsLysRS): 0.1 °C | Kd (PfLysRS [1]; [9]): 34100 nM | ΔTm at 1000 µM (PfLysRS [1]; read-out: ΔTm): 2.7 °C | ΔTm (Pf-like human LysRS; [7]): -0.2 °C

C[C@H]1CCC[C@H](C[C@H]2Cc3cc(O)cc(O)c3C(=O)O2)O1 [CP, cladosporin]
selectivity index (IC50/CC50) [2]: > 111 | effect on the growth of human cells (human cells): little effect | Kd (HsLysRS): 3300 nM | stabilization effect (melting temperature) (HsLysRS; HsLysRS, CP even with the presence of lysine): < 2 °C | ΔTm (HsLysRS; [6]): -0.8 °C | ΔTm (HsLysRS; HsLysRS, with lysine): 0.3 °C | Kd (PfLysRS [1]; PfLysRS, K-CP (with lysine)): ~2.4 nM | Kd (PfLysRS [1]; [9]): 1500 nM | Kd (PfLysRS [1]; PfLysRS, with lysine, estimated from ΔTm, 25°C): 2.4 nM | binding affinity tighter than in HsLysRS (PfLysRS [1]; PfLysRS vs HsLysRS, with lysine): 1375 fold | stabilization by CP together with lysine relative to CP-alone (PfLysRS [1]; PfLysRS, 17.1 °C vs 2.4 °C): 7 fold | stabilization effect with non-cognate amino acids (PfLysRS [1]; PfLysRS, CP, lysine replaced with any of the other 19 non-cognate amino acids): did not yield stabilization effect | increase of binding affinity by the presence of lysine (PfLysRS [1]; PfLysRS, Kd with lysine vs no lysine): 625 fold | ΔTm at 40 µM (PfLysRS [1]; read-out: ΔTm): 2.4 °C | inhibition of growth (Colletotrichum acutatum): over 80% | Kd (Pf-like human LysRS): 2100 nM | stabilization effect (melting temperature) (Pf-like human LysRS; Pf-like human LysRS, CP even with the presence of lysine): < 2 °C | ΔTm (Pf-like human LysRS; [7]): -1.1 °C | ΔTm (Pf-like human LysRS; [8]): 1.0 °C | inhibition of growth (Phomopsis viticola): over 80% | effect on growth of E. coli (E. coli): not affected | potency against PfLysRS relative to HsLysRS or yeast LysRS (PfLysRS [3]): 1000 fold | inhibition of growth [4]: over 80% | inhibition of growth (Colletotrichum fragariae): over 80% | increase of sensitivity for CP inhibition [5]: 40 fold

C/C(=C\C(=O)OCCCCCCCCC(=O)O)C[C@@H]1OC[C@H](C[C@@H]2O[C@H]2[C@@H](C)[C@H](C)O)[C@@H](O)[C@H]1O [mupirocin]
selectivity for pathogenic over mammalian IleRS (IleRS): about 8000 fold

Source: paper PMC4503318 (Chemistry & biology, 2015)
